High-throughput results deposited in PubChem BioAssay by several laboratories.
SF1 activator: SF-1 (human) activation; 65,000 tested, 1.9% active; CHO-K1 Gal4-SF-1 LBD luciferase reporter; % increase over DMSO SF-1-specific signal; Q13285; activation, % at 10 µM;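 active means activation above the mean activation of all tested compounds plus 3 SD, cut at about 50% in these data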
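System: CHO-K1 cells with Gal4–hSF-1 LBD chimera plus Gal4-driven luciferase; quantity: 4,000 CHO-K1 cells per well; compound: one dose, 10 µM compound, 1% DMSO; times: 20 h compound treatment, 37 °C; measured by: SteadyLite luciferase luminescence; read-out: percent activation versus DMSO; benchmarks: DMSO and mock-transfected background; replicates: one test per compound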
M1 ag: agonists of M1 muscarinic receptor. CHO-M1 cells, Fluo-4 calcium fluorescence, agonist mode; active compounds read high. B-score at 10 µM. 64,000 tested, 3% active;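 active means fluorescence rise, raw or as B-score row- and column-corrected plate score, outside the 99.7% band of its plate's samples, either direction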
M1 antag: M1 muscarinic receptor (rat) antagonism; P08482; CHO-M1 cells, Fluo-4 calcium, ACh EC80 antagonist mode; active compounds read low; B-score at 10 µM; 64,000 tested, 3.4% active; AID 628;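 active means calcium fluorescence response, raw or row-and-column corrected B-score, differing from the plate sample mean either way at a set confidence level, mostly lower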
D1 allo mod: D1 dopamine receptor (human) allosteric modulation; B-score at 10 µM; HEK293 D1, CRE-luciferase, dopamine EC30 potentiation; actives deviate in either direction; 58,000 tested, 5.9% active; AID 641;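 active means luminescence count or its row- and column-corrected plate score outside the 99.7% band of the plate's sample wells, on either side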
Target sequence (P21728 whole entry, looked up): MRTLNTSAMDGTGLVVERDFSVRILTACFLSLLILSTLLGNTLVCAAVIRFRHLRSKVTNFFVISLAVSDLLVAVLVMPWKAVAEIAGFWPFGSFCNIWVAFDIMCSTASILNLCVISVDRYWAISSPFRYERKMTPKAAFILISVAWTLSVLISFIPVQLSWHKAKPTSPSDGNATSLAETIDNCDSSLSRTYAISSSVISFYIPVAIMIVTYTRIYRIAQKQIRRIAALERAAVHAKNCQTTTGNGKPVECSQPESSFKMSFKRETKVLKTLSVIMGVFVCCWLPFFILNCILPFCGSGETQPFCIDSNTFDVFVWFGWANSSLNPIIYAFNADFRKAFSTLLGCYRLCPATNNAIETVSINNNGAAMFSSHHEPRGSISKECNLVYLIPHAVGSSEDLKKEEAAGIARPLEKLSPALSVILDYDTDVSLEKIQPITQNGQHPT
RORA act: activates the human nuclear receptor RORA | P35398 | CHO-K1 Gal4-RORA LBD luciferase reporter, luminescence; percent increase over mock-subtracted basal signal | activation, % at 10 µM | 65,000 tested, 1.5% active | AID 560;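 active means activation above the mean of all tested compounds plus 3 SD, cut at about 49% in these data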;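 further: 0% = DMSO-treated RORA cells and 100% = added signal equal to DMSO minus mock-transfected cells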
HePTP inh: human HePTP phosphatase inhibition. P35236. recombinant HePTP phosphatase activity, OD absorbance. inhibition, % at 20 µM. 110,000 tested, 0.64% active; in the data active means inhibition above about 50%;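 further: plate controls were vehicle for no effect and reference inhibitor for full effect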
Numbers without * were called inactive; . = no result given; ! = a repeat was not active. Hits are enriched below; roughly 8.2% of the tested compounds scored in any of these assays.

SMILES	SF1 activator	M1 ag	M1 antag	D1 allo mod	RORA act	HePTP inh
Oc1[nH]c2ccccc2c1C=Nc1ccc2c(c1)OCCO2	33	-0.34	0.15	-2.9*	28	7
Cc1ccnc(NC(=O)c2c(O)c3ccccc3n(C)c2=O)c1	76*	0.69	-0.27	-0.81	74*	11
O=C(Nc1ccccc1)Nc1cccc2cccnc12	47	0.18	-0.67	0.65	86*	11
COc1c(Cl)ccc(Cl)c1C(=O)Nc1ccc(C)cc1	.	.	.	.	.	104*
CN1CCN(S(=O)(=O)c2ccc(NC(=O)c3ccc(Br)s3)cc2)CC1	17	-0.39	-1.2	-3.9*	3	-5
CCC(=O)Nc1ccc(NC(=O)C23CC4CC(CC(C4)C2)C3)cn1	17	-1.5	0.26	-0.66	34	6
CC1CC(Nc2ccccc2)c2ccccc2N1C(=O)c1ccc(Cl)cc1Cl (stereo not given)	.	.	.	.	.	9
O=C(NCc1ccccc1)N[C@@H](Cc1c[nH]c2ccccc12)C(=O)O	-4	1.1	0.18	-0.64	-2	5
COc1ccc(/C=N/n2c(C)nnc2C)cc1	.	.	.	.	.	0
CCOC(=O)c1sc(NC(=O)c2c(C)nn(Cc3ccccc3)c2C)cc1C	24	0.71	-0.46	-3.2*	22	-3
CCCOc1ccc(/C=c2\sc3nc(-c4ccco4)nn3c2=O)cc1OCC	-2	25*	0.15	0.97	-6	9
CCOC(=O)N1CCN(C(=O)c2cc(Cl)c(Cl)cc2C(=O)O)CC1	2	4.6*	1.3	-0.00055	-12	-9
CN1CCN(c2ccc(NC(=O)c3ccc4c(c3)OCO4)cc2)CC1	61*	-1.5	-1.1	-5.1*	27	7
COc1ccc(-c2noc(CCCC(=O)O)n2)cc1	-57	-0.53	-0.26	-5.5*	-68	11
O=C1/C(=C/c2ccc(F)cc2)SC(=S)N1c1ccc(Cl)cc1	.	.	.	.	.	8
O=C(O)c1ccc(-n2c(O)c(/C=C3\C=Nc4ccccc43)sc2=S)cc1	.	.	.	.	.	57*
O=C(c1ccco1)N1CCN(C2CCCC2)CC1	15	-0.36	0.54	-0.094	18	7
Cc1cc(C)n(-c2nc3c(c(=O)[nH]c(=O)n3C)n2CCc2ccccc2)n1	11	0.64	0.22	3.8	-10	-8
O=C(Nc1ccc(N2CCN(C(=O)c3ccco3)CC2)cc1)c1ccc(F)cc1	8	0.037	-1.2	.	-5	6
O=C(O)c1c2c(nc3ccc(S(=O)(=O)N4CCC(C(=O)NC5CCCC5)CC4)cc13)CCCCC2	-4	-2.3*	0.033	.	-5	2
O=C(Nc1nc(-c2ccncc2)cs1)c1ccc(S(=O)(=O)N2CCOCC2)cc1	11	0.006	0.011	0.55	-9	-11
Cc1c(NC(=O)C(C)N2CC(C)OC(C)C2)c(=O)n(-c2ccccc2)n1C (stereo not given)	-6	-0.082	1.8*	-0.39	-13	7
Cc1cc(C)cc(OCC(=O)N2CCN(c3ccccc3)CC2)c1	.	.	.	.	.	9
CCOC(=O)c1cc2c(=O)n3cccc(C)c3nc2n(C)c1=N	4	0.0097	0.71	.	-8	5
CCc1ccc(-c2ccc(C(=O)O)cc2)nc1	85*	1.6	0.88	0.28	38	5
SMILES	SF1 activator	M1 ag	M1 antag	D1 allo mod	RORA act	HePTP inh
CCCN1C=CC(=C2C(=O)c3ccccc3C2=O)C=C1	-93	-0.43	0.06	-5.7*	-91	6
CN(C(=O)c1ccccn1)c1nnc(-c2cnccn2)s1	70*	0.39	1	-2	44	4
COc1ccc(N2CCN(CCNC(=O)c3ccc(NC(=O)C4CCCO4)cc3)CC2)cc1 (stereo not given)	10	-2.8*	-0.013	-0.12	6	0
O=C(O)c1cccc(N2C(=O)CC(Nc3ccc(N4CCOCC4)cc3)C2=O)c1 (stereo not given)	.	.	.	.	.	61*
O=C(CN1CCN(C(c2ccccc2)c2ccccc2)CC1)NC(=O)NCc1ccco1	16	-3.2*	-0.51	0.33	-2	5
Cc1cc(C)cc(N2C(=O)NC(=O)/C(=C\c3ccccc3C)C2=O)c1	.	.	.	.	.	8
CCOc1ccccc1N1CCN(Cc2cccc(OC)c2O)CC1	7	-0.088	-0.28	-3.7*	-3	-15
O=C(Nc1ccc(NC(=O)c2ccco2)nc1)c1ccccn1	52*	1.6	1.3	-4.1*	27	-5
Cc1ccc(C)c(S(=O)(=O)NCc2cccnc2)c1	0	0.21	0.31	0.63	6	-6
CCOC(=O)N1CCC(Nc2ncnc3c2cnn3-c2ccc(C)cc2C)CC1	-7	-1.6	0.15	-3.7*	0	26
O=C(O)c1cccc2c1NC(c1cccc3ccccc13)C1CC=CC21 (stereo not given)	.	.	.	.	.	102*
COc1ccc(NC(=O)c2ccc3c(c2)OCO3)cc1Cl	53*	1.5	-0.37	-1.9	-1	7
COc1cccc(-c2nnc(SCC(=O)Nc3ccc4c(c3)OCCO4)n2Cc2ccco2)c1	-11	5.8*	-0.12	0.29	-15	-4
COCn1c(-c2ccccc2)nc2ccccc21	9	1.1	-0.011	-0.72	-11	4
Cc1onc(-c2ccccc2Cl)c1C(=O)N(C)C1CCCCC1	1	0.39	-0.21	.	10	7
COc1ccc(CN(CCCN2CCOCC2)C(=O)Nc2cccc(Cl)c2)cc1OC	3	-0.077	-0.072	.	8	5
CCCN1C(=O)c2cc(C(=O)NC3CCCCCC3)ccc2C1O (stereo not given)	.	-0.4	0.2	-3.2*	.	1
Cc1ccc2c(c1)c1c3n2CCCNC3CCC1 (stereo not given)	8	1.2	1.7	-1.1	54*	1
COC(=O)c1ccc(N2C(=O)CC(SCCN)C2=O)cc1 (stereo not given)	42	-0.42	1.2	-0.69	51*	0
CC(C)Cn1c2c(c(O)c(C(=O)Nc3nccs3)c1=O)CCCC2	10	-0.12	0.24	1.3	11	-2
COC(=O)C1NN=C(C(=O)c2ccccc2)C1c1ccccc1 (stereo not given)	.	.	.	.	.	6
Cc1cc(NC(=O)c2cc(-c3ccccn3)nc3ccccc23)no1	-7	-0.35	-1.2	.	8	-19
O=C(NC1CCCCC1)C(c1ccco1)N(Cc1ccco1)C(=O)c1ccco1 (stereo not given)	-29	-0.33	0.65	-0.75	5	-5
COC(=O)COc1ccc(/C=C2\C(=O)NC(=O)N(c3ccc(OC)cc3)C2=O)cc1OC	.	.	.	.	.	0
CCOC(=O)c1ccc(N2NC(=O)/C(=C/c3ccccc3)C2=O)cc1	.	.	.	.	.	24
SMILES	SF1 activator	M1 ag	M1 antag	D1 allo mod	RORA act	HePTP inh
Fc1ccc(-c2nc3nc4ccccc4nc3n2Cc2ccco2)cc1	37	0.17	0.037	0.32	45	5
O=C(Nc1ccc(I)cc1Cl)c1cccc(OCc2ccccc2)c1	.	.	.	.	.	9
COc1ccc(CCNC(=O)C2CC2)cc1OC	-15	0.18	-0.0066	.	3	2
N#Cc1nc(COc2ccccc2)oc1NCCCn1ccnc1	16	-0.16	0.34*	0.1	26	9
CC1CCCC(C)N1C(=O)c1cc(-c2cccs2)on1 (stereo not given)	29	-0.013	0.41	-0.79	61*	-1
Cc1csc(NC(=O)Nc2cccc(Cl)c2)n1	63*	1.6	0.08	-0.24	70*	7
O=C1C(Cl)=CC(=NSc2nc3ccccc3s2)C=C1Cl	.	.	.	.	.	68*
CC1=CC(C#N)(C#N)C(C#N)(C#N)C(c2ccccc2)N1 (stereo not given)	-9	25*	-0.28	0.11	-1	7
